Values after ≈ are worked out from the molar mass of the structure shown.
Assays:
Format in all cases: functional
Escherichia coli = test: Antibacterial activity against Escherichia coli MTCC 443 by broth dilution method
Outline: (§1)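 MIC by broth dilution in nutrient broth. Test bacteria were kept on nutrient agar slants and subcultured in Petri dishes before testing.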

Staphylococcus aureus = test: Antibacterial activity against Staphylococcus aureus MTCC 96 by broth dilution method; outline: as §1
Bacillus subtilis = test: Antibacterial activity against Bacillus subtilis MTCC 441 by broth dilution method; outline: as §1
[1] = test system: Staphylococcus epidermidis; test: Antibacterial activity against Staphylococcus epidermidis MTCC 435 by broth dilution method; outline: as §1
Pseudomonas aeruginosa = test: Antibacterial activity against Pseudomonas aeruginosa MTCC 741 by broth dilution method; outline: as §1
Aspergillus flavus [2] = test: Antifungal activity against Aspergillus flavus MTCC 277 at 100 ug/ml after 48 hrs by agar cup diffusion method; conditions: MTCC 277, 48 h, read-out: DIZ
Outline: (§2)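 Agar cup diffusion on autoclaved potato dextrose agar plates. Each plate was spread with 0.5 ml of a week-old culture, and test solutions at 30 and 100 per ml were added to cups. Plates were held at 28 °C for 48 h, and inhibition zone diameters were read in mm. Acetone served as the solvent control and amphotericin-B as the reference.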

Aspergillus niger [3] = test: Antifungal activity against Aspergillus niger MTCC 1344 at 30 ug/ml after 48 hrs by agar cup diffusion method; conditions: MTCC 1344, 48 h, read-out: DIZ; outline: as §2
Candida albicans [4] = test: Antifungal activity against Candida albicans MTCC 227 at 100 ug/ml after 48 hrs by agar cup diffusion method; conditions: MTCC 227, 48 h, read-out: DIZ; outline: as §2
Aspergillus niger [5] = test: Antifungal activity against Aspergillus niger MTCC 1344 at 100 ug/ml after 48 hrs by agar cup diffusion method; conditions: MTCC 1344, 48 h, read-out: DIZ; outline: as §2
Candida albicans [6] = test: Antifungal activity against Candida albicans MTCC 227 at 30 ug/ml after 48 hrs by agar cup diffusion method; conditions: MTCC 227, 48 h, read-out: DIZ; outline: as §2
Saccharomyces cerevisiae [7] = test: Antifungal activity against Saccharomyces cerevisiae MTCC 36 at 100 ug/ml after 48 hrs by agar cup diffusion method; conditions: MTCC 36, 48 h, read-out: DIZ; outline: as §2
Diutina rugosa [8] = test: Antifungal activity against Candida rugosa NCIM 3462 at 30 ug/ml after 48 hrs by agar cup diffusion method; conditions: NCIM 3462, 48 h, read-out: DIZ; outline: as §2
Diutina rugosa [9] = test: Antifungal activity against Candida rugosa NCIM 3462 at 100 ug/ml after 48 hrs by agar cup diffusion method; conditions: NCIM 3462, 48 h, read-out: DIZ; outline: as §2
Saccharomyces cerevisiae [10] = test: Antifungal activity against Saccharomyces cerevisiae MTCC 36 at 30 ug/ml after 48 hrs by agar cup diffusion method; conditions: MTCC 36, 48 h, read-out: DIZ; outline: as §2
Rhizopus arrhizus [11] = test: Antifungal activity against Rhizopus oryzae MTCC 262 at 30 ug/ml after 48 hrs by agar cup diffusion method; conditions: MTCC 262, 48 h, read-out: DIZ; outline: as §2
Aspergillus flavus [12] = test: Antifungal activity against Aspergillus flavus MTCC 277 at 30 ug/ml after 48 hrs by agar cup diffusion method; conditions: MTCC 277, 48 h, read-out: DIZ; outline: as §2
Rhizopus arrhizus [13] = test: Antifungal activity against Rhizopus oryzae MTCC 262 at 100 ug/ml after 48 hrs by agar cup diffusion method; conditions: MTCC 262, 48 h, read-out: DIZ; outline: as §2
Aspergillus niger [14] = test: Antifungal activity against Aspergillus niger MTCC 1344 at 50 ug/ml after 48 hrs by agar cup diffusion method; conditions: MTCC 1344, 48 h, read-out: DIZ
Outline: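 Agar cup diffusion on potato dextrose agar plates. 0.5 ml of a week-old A. niger culture spread over the solidified agar, then test solutions added to cups. Acetone served as negative control and amphotericin-B as positive control. Plates kept at 28 °C for 48 h. Read-out was inhibition zone diameter in mm.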

Candida albicans [15] = test: Antifungal activity against Candida albicans MTCC 227 at 50 ug/ml after 48 hrs by agar cup diffusion method; conditions: MTCC 227, 48 h, read-out: DIZ
Outline: (§3)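 Amphotericin-B reference at 50 per ml in the agar cup assay on potato dextrose agar. Plates were spread with 0.5 ml of a week-old fungal culture, incubated at 28 °C for 48 h, and inhibition zone diameter was read in mm. Acetone served as the negative control.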

Aspergillus flavus [16] = test: Antifungal activity against Aspergillus flavus MTCC 277 at 50 ug/ml after 48 hrs by agar cup diffusion method; conditions: MTCC 277, 48 h, read-out: DIZ; outline: as §3
Diutina rugosa [17] = test: Antifungal activity against Candida rugosa NCIM 3462 at 50 ug/ml after 48 hrs by agar cup diffusion method; conditions: NCIM 3462, 48 h, read-out: DIZ; outline: as §3
Saccharomyces cerevisiae [18] = test: Antifungal activity against Saccharomyces cerevisiae MTCC 36 at 50 ug/ml after 48 hrs by agar cup diffusion method; conditions: MTCC 36, 48 h, read-out: DIZ; outline: as §3
Rhizopus arrhizus [19] = test: Antifungal activity against Rhizopus oryzae MTCC 262 at 50 ug/ml after 48 hrs by agar cup diffusion method; conditions: MTCC 262, 48 h, read-out: DIZ; outline: as §3

Row | Structure (SMILES) | MIC (Escherichia coli) | MIC (Staphylococcus aureus) | MIC (Bacillus subtilis) | MIC [1] | MIC (Pseudomonas aeruginosa) | zone of inhibition at 100 µg/mL (Aspergillus flavus [2]) | zone of inhibition at 30 µg/mL (Aspergillus niger [3]) | zone of inhibition at 100 µg/mL (Candida albicans [4]) | zone of inhibition at 100 µg/mL (Aspergillus niger [5]) | zone of inhibition at 30 µg/mL (Candida albicans [6]) | zone of inhibition at 100 µg/mL (Saccharomyces cerevisiae [7]) | zone of inhibition at 100 µg/mL (Diutina rugosa [9]) | zone of inhibition at 100 µg/mL (Rhizopus arrhizus [13]) | other results
1 | CN[C@@H]1[C@H](O[C@H]2[C@H](O[C@H]3[C@H](O)[C@@H](O)[C@H](N=C(N)N)[C@@H](O)[C@@H]3N=C(N)N)O[C@@H](C)[C@]2(O)C=O)O[C@@H](CO)[C@H](O)[C@H]1O [STREPTOMYCIN] | 3.12 µg/mL (≈ 5.37 µM) | 1.56 µg/mL (≈ 2.68 µM) | 6.25 µg/mL (≈ 10.7 µM) | 1.56 µg/mL (≈ 2.69 µM) | 3.12 µg/mL (≈ 5.37 µM) | – | – | – | – | – | – | – | – | –
2 | O=c1c2ccccc2nc(C(F)(F)F)n1Cc1cn(CCC(F)(F)C(F)(F)C(F)(F)C(F)(F)C(F)(F)C(F)(F)C(F)(F)C(F)(F)F)nn1 | 75 µg/mL (≈ 101 µM) | 75 µg/mL (≈ 101 µM) | 75 µg/mL (≈ 101 µM) | 75 µg/mL (≈ 101 µM) | 75 µg/mL (≈ 101 µM) | 9 mm | 7 mm | 9 mm | 9 mm | 7 mm | 9 mm | – | – | –
3 | CC1(C)S[C@@H]2[C@H](NC(=O)Cc3ccccc3)C(=O)N2[C@H]1C(=O)O [PENICILLIN G] | 6.25 µg/mL (≈ 18.7 µM) | 6.25 µg/mL (≈ 18.7 µM) | 1.53 µg/mL (≈ 4.56 µM) | 3.12 µg/mL (≈ 9.35 µM) | 12.5 µg/mL (≈ 37.4 µM) | – | – | – | – | – | – | – | – | –
4 | C#CCOc1nc(-c2ccccc2)nc2ccccc12 | 150 µg/mL (≈ 576 µM) | 150 µg/mL (≈ 576 µM) | 150 µg/mL (≈ 576 µM) | 150 µg/mL (≈ 576 µM) | 150 µg/mL (≈ 576 µM) | – | 7 mm | 10 mm | 10 mm | 7 mm | – | – | – | –
5 | O=c1c2ccccc2nc(C(F)(F)F)n1Cc1cn(CCC(F)(F)C(F)(F)C(F)(F)C(F)(F)C(F)(F)C(F)(F)F)nn1 | 75 µg/mL (≈ 117 µM) | 150 µg/mL (≈ 234 µM) | 150 µg/mL (≈ 234 µM) | 150 µg/mL (≈ 234 µM) | 75 µg/mL (≈ 117 µM) | 12 mm | – | 9 mm | 9 mm | – | 12 mm | 13 mm | 13 mm | zone of inhibition at 30 µg/mL (Diutina rugosa [8]): 8 mm; zone of inhibition at 30 µg/mL (Saccharomyces cerevisiae [10]): 9 mm; zone of inhibition at 30 µg/mL (Rhizopus arrhizus [11]): 8 mm; zone of inhibition at 30 µg/mL (Aspergillus flavus [12]): 9 mm
6 | C[C@@H]1[C@H](O)[C@@H](C)/C=C/C=C/C=C/C=C/C=C/C=C/C=C/[C@H](O[C@@H]2O[C@H](C)[C@@H](O)[C@H](N)[C@@H]2O)C[C@@H]2O[C@](O)(C[C@@H](O)C[C@@H](O)[C@H](O)CC[C@@H](O)C[C@@H](O)CC(=O)O[C@H]1C)C[C@H](O)[C@H]2C(=O)O [AMPHOTERICIN B] | – | – | – | – | – | – | – | – | – | – | – | – | – | zone of inhibition at 50 µg/mL (Aspergillus niger [14]): 25 mm; zone of inhibition at 50 µg/mL (Candida albicans [15]): 23.5 mm; zone of inhibition at 50 µg/mL (Aspergillus flavus [16]): 25 mm; zone of inhibition at 50 µg/mL (Diutina rugosa [17]): 22 mm; zone of inhibition at 50 µg/mL (Saccharomyces cerevisiae [18]): 22 mm; zone of inhibition at 50 µg/mL (Rhizopus arrhizus [19]): 24 mm
7 | FC(F)(F)C(F)(F)C(F)(F)C(F)(F)C(F)(F)C(F)(F)C(F)(F)C(F)(F)CCn1nncc1COc1nc(-c2ccccc2)nc2ccccc12 | 75 µg/mL (≈ 100 µM) | 9.38 µg/mL (≈ 12.5 µM) | 37.5 µg/mL (≈ 50 µM) | 9.38 µg/mL (≈ 12.5 µM) | 37.5 µg/mL (≈ 50 µM) | 9 mm | 8 mm | 12 mm | 12 mm | 8 mm | 9 mm | 12 mm | 12 mm | –
8 | FC(F)(F)c1nc(OCc2cn(CCC(F)(F)C(F)(F)C(F)(F)C(F)(F)C(F)(F)C(F)(F)F)nn2)c2ccccc2n1 | 75 µg/mL (≈ 117 µM) | 9.38 µg/mL (≈ 14.6 µM) | 18.8 µg/mL (≈ 29.2 µM) | 9.38 µg/mL (≈ 14.6 µM) | 37.5 µg/mL (≈ 58.5 µM) | 9 mm | 8 mm | 12 mm | 12 mm | 8 mm | 9 mm | 9 mm | 9 mm | –
